For series [1], the target named is T1, LasR T75V/Y93F/A127W (Pseudomonas aeruginosa, UniProt P25084, A127W/T75V/Y93F).
T1 sequence (P25084 1-239 T75V/Y93F/A127W): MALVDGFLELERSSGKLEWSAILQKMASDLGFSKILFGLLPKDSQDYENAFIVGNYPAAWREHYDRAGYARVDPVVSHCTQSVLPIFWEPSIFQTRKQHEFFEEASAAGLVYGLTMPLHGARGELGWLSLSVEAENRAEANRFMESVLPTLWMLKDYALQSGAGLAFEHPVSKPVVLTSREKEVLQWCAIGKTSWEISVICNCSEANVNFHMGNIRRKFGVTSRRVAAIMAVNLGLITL
As to the kind of experiment: Pyocyanin assay, ΔlasI strain with LasR T75V/Y93F/A127W. Type of series: cell-based, Pseudomonas aeruginosa PA14. The note with it: 10 μM. A digest of the protocol: (§1)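 Overnight LB cultures of PA14 lasI (WT lasR) or lasI lasR T75V/Y93F/A127W were grown at 37°C, diluted (100 μL into 3 mL LB) and shaken 8 h at 37°C. They were then diluted 2 μL into 2 mL LB with DMSO or compound and shaken 17 h at 37°C. OD600 was read, then supernatant OD695 after centrifugation. Pyocyanin = OD695/OD600. n=3, SEM.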

Series [2] deals with T2, WT LasR (Pseudomonas aeruginosa, UniProt P25084).
T2 sequence (P25084 1-239): T1 sequence (P25084 1-239 T75V/Y93F/A127W) with V75T, F93Y, W127A
The series can be described thus: P. aeruginosa PA14 rhlA-mNG reporter assay, WT lasR. The class given is cell-based, Pseudomonas aeruginosa PA14. The following applies: ΔlasI P. aeruginosa PA14, 10 μM. A digest of the protocol:
(§2)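 P. aeruginosa PA14 lasI strains carried WT or T75V/Y93F/A127W lasR at the native chromosomal locus and a chromosomal prhlA-mNG fusion. Overnight cultures were diluted 1:1000 in LB with test compound at 10 μM and grown at 37°C for 8 h. Cells were pelleted and resuspended in PBS. Fluorescence was read at ex 485/em 535 nm, with A600 measured in parallel. n=3, SEM; multiple t-tests.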

Series [3] addresses T3, LasR Y93F (Pseudomonas aeruginosa, UniProt P25084, Y93F).
T3 sequence (P25084 1-239 Y93F): T1 sequence (P25084 1-239 T75V/Y93F/A127W) with V75T, W127A
As to the kind of experiment: E. coli lasB-lux reporter assay, LasR Y93F. Type of series: cell-based.

Series [4] has as its target T4, LasR Y93F/A127W (Pseudomonas aeruginosa, UniProt P25084, A127W/Y93F).
T4 sequence (P25084 1-239 Y93F/A127W): T1 sequence (P25084 1-239 T75V/Y93F/A127W) with V75T
The series can be described thus: E. coli lasB-lux reporter assay, LasR Y93F/A127W. Type of series: cell-based.

Series [5] addresses T5, WT LasR LBD (Pseudomonas aeruginosa, UniProt P25084).
T5 sequence (P25084 1-173 limits assumed): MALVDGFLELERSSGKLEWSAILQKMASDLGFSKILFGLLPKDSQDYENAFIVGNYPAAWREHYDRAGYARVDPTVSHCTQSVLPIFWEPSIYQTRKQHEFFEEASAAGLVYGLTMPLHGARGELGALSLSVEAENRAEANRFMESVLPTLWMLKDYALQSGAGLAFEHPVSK
The series can be described thus: Protein solubility assay, WT LasR LBD produced in E. coli. The class given is cell-based. The following applies: 10 μM compound. A digest of the protocol:
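E. coli BL21(DE3) with plasmid-borne 6xHis-WT LasR LBD were grown overnight, diluted 1:500 in LB with ampicillin and grown to OD600 0.5. Cells were induced with 1 mM IPTG plus test compound at 10 μM final, then shaken 4 h at 25°C or 37°C. Whole-cell lysate and soluble fractions were compared by band intensity. Fraction soluble = soluble band / whole-cell lysate band.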

The target of series [6] is T6, LasR T75V/A127W (Pseudomonas aeruginosa, UniProt P25084, A127W/T75V).
T6 sequence (P25084 1-239 T75V/A127W): T1 sequence (P25084 1-239 T75V/Y93F/A127W) with F93Y
As to the kind of experiment: E. coli lasB-lux reporter assay, LasR T75V/A127W. Type of series: cell-based.

Series [7] addresses T7, LasR T75V/Y93F (Pseudomonas aeruginosa, UniProt P25084, T75V/Y93F).
T7 sequence (P25084 1-239 T75V/Y93F): T1 sequence (P25084 1-239 T75V/Y93F/A127W) with W127A
As to the kind of experiment: E. coli lasB-lux reporter assay, LasR T75V/Y93F. Type of series: cell-based.

Series [8] has as its target T2, WT LasR. The series can be described thus: E. coli lasB-lux reporter assay, WT LasR. Type of series: cell-based.
Series [9] addresses T1, LasR T75V/Y93F/A127W. The series can be described thus: E. coli lasB-lux reporter assay, LasR T75V/Y93F/A127W. The class given is cell-based.
For series [10], the target named is T1, LasR T75V/Y93F/A127W. The series can be described thus: P. aeruginosa PA14 rhlA-mNG reporter assay, lasR T75V/Y93F/A127W. The note with it: ΔlasI P. aeruginosa PA14, 10 μM. The class given is cell-based, Pseudomonas aeruginosa PA14. A digest of the protocol: as §2
The target of series [11] is T2, WT LasR. The series can be described thus: Pyocyanin assay, ΔlasI strain with WT LasR. The note with it: 10 μM. The class given is cell-based, Pseudomonas aeruginosa PA14. A digest of the protocol:
as §1

Series [12] has as its system luciferase. The series can be described thus: Off-target inhibition of luciferase in the E. coli lasB-lux reporter strain. The class given is cell-based. The following applies: high concentrations (>10 μM).
The target of series [13] is T8, LasR T75V (Pseudomonas aeruginosa, UniProt P25084, T75V).
T8 sequence (P25084 1-239 T75V): T1 sequence (P25084 1-239 T75V/Y93F/A127W) with F93Y, W127A
As to the kind of experiment: E. coli lasB-lux reporter assay, LasR T75V. Type of series: cell-based.

Series [14] deals with WT LasR. As to the kind of experiment: E. coli lasB-lux reporter assay, WT LasR. Type of series: cell-based, Pseudomonas aeruginosa. The following applies: LasR T75V, Y93F and A127W single mutations, each relative to WT LasR.
Series [15] deals with T9, LasR LBD (Pseudomonas aeruginosa, UniProt P25084).
T9 sequence (P25084 1-173 limits assumed): T5 sequence (P25084 1-173 limits assumed)
The series can be described thus: Thermal shift assay, LasR LBD:BB0126. The class given is binding. A digest of the protocol: (§3)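 6xHis-LasR LBD (WT or T75V/Y93F/A127W) was expressed in E. coli BL21(DE3) with 1 mM IPTG and 100 μM ligand (4 h, 25°C), then purified by Ni-NTA and size exclusion. Ligand-bound protein at 5 μM in 20 mM Tris-HCl pH 8, 200 mM NaCl, 1 mM DTT, with DMSO or 10 μM ligand, stood 15 min at room temperature. SYPRO Orange was added just before the run. Heating from 25 to 99°C at 0.05°C/s; fluorescence on ROX setting.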

For series [16], the target named is T10, LasR LBD T75V/Y93F/A127W (Pseudomonas aeruginosa, UniProt P25084, A127W/T75V/Y93F).
T10 sequence (P25084 1-173 T75V/Y93F/A127W limits assumed): T5 sequence (P25084 1-173 limits assumed) with T75V, Y93F, A127W
The series can be described thus: Thermal shift assay, LasR LBD T75V/Y93F/A127W:BB0126. Type of series: binding. The note with it: for effect of excess ligand on Tm: LasR LBD T75V/Y93F/A127W:BB0126 with 10 μM excess ligand. In outline: as §3

The target in series [17] is T11, LasR R61A (Pseudomonas aeruginosa, UniProt P25084, R61A).
T11 sequence (P25084 1-239 R61A): T1 sequence (P25084 1-239 T75V/Y93F/A127W) with R61A, V75T, F93Y, W127A
As to the kind of experiment: E. coli lasB-lux reporter assay, LasR R61A. The class given is cell-based.

Structures are written as SMILES. Changes are numbered by the printed parent chain. Where only a bound is given, the exact number is not on record here.

With `O=C(CCCOc1cccc(Br)c1)N[C@H]1C[C@@H]2C[C@@H]2C1=O` (relative stereo) [BB0020, 4-(3-bromophenoxy)-N-(rel-(1S,3S,5S)-2-oxobicyclo[3.1.0]hexan-3-yl)butanamide], the pyocyanin production result in [1] and in [11] was “activated both LasR alleles equally” in each case. Also, the “activation of prhlA-mNG” value in [2] is “activated prhlA-mNG”; in series [10], “activated the reporter”. Also, the EC50 in series [3] is 15 nM; in series [4], 100 nM; in [6], 20 nM; in [7] it was 20 nM; in series [8], 6 nM; in series [9], 20 nM. For the same molecule, the EC50 in [13] amounted to 15 nM. In series [5] (induction at 25°C), the “soluble WT LasR LBD” value is “yielded soluble WT LasR LBD”. In addition, the “off-target inhibition of luciferase” value in series [12] is reported as “caused off-target inhibition of luciferase”.
For `CS(=O)(=O)c1cccc(OCCCC(=O)N[C@H]2C[C@@H]3C[C@@H]3C2=O)c1` (relative stereo) [BB0126, 4-(3-(methylsulfonyl)phenoxy)-N-(rel-(1S,3S,5S)-2-oxobicyclo[3.1.0]hexan-3-yl)butanamide], the pyocyanin production result in series [1] is “responded to BB0126”. Further, the “activation of prhlA-mNG” value in series [2] is reported as “not in response to BB0126”; in [10] it was “activated the reporter”. Besides, the “soluble WT LasR LBD” value in [5] (induction at 25°C) is on record as “yielded soluble WT LasR LBD”; in series [5] (induction at 37°C), “significantly less soluble”. For the same molecule, the EC50 is 50 nM in [6]; 600 nM in series [7]; more than 3100 nM in [8]; 50 nM in series [9]; more than 10000 nM in series [17]; 1500 nM in series [13]. The “fold lower EC50 with the mutations” value in [14] was 2-to 6 fold. Also, the melting temperature peak in series [15] (LasR LBD:BB0126 in the presence of excess BB0126 (10 μM)) is 49.9 °C. The “thermal stability of the complex” value in series [15] (LasR LBD:BB0126 without additional ligand) is “unstable above room temperature”. In addition, the “effect of excess ligand on Tm” value in [16] is on record as “further enhanced the Tm”. The Tm in series [16] (LasR LBD T75V/Y93F/A127W:BB0126 without additional ligand) was 46.8 °C. Further, in series [12], the “off-target inhibition of luciferase” value was “caused off-target inhibition of luciferase”.
For `CCCCCCCCCC(=O)CC(=O)N[C@H]1CCOC1=O` [3OC12HSL, N-3-oxo-dodecanoyl-L-homoserine lactone, reference compound], in [5] (induction at 25°C), the “soluble WT LasR LBD” value was “yielded soluble WT LasR LBD”. The “stabilization by exogenous ligand” value in series [15] (LasR LBD:BB0126 with 10 μM exogenous 3OC12HSL) is “highly effective at binding to and stabilizing the LasR LBD”. Moreover, in [16], the “effect of excess ligand on Tm” value was “had no effect”. The pyocyanin production entry in [11] is “induced pyocyanin production”.

These data come from publication PMC6601336 (ACS chemical biology, 2019).
